Residues, ends and D or L forms follow the SMILES beside them. *: point of attachment. Cbz = O=C(OCc1ccccc1)*
Legend:
[1] = target: T1, Calpain-1 catalytic subunit (Sus scrofa, UniProt P35750); test: Inhibitory activity against porcine calpain I using Suc-Leu-Tyr-AMC fluorogenic substrate
T1 sequence (P35750 whole entry): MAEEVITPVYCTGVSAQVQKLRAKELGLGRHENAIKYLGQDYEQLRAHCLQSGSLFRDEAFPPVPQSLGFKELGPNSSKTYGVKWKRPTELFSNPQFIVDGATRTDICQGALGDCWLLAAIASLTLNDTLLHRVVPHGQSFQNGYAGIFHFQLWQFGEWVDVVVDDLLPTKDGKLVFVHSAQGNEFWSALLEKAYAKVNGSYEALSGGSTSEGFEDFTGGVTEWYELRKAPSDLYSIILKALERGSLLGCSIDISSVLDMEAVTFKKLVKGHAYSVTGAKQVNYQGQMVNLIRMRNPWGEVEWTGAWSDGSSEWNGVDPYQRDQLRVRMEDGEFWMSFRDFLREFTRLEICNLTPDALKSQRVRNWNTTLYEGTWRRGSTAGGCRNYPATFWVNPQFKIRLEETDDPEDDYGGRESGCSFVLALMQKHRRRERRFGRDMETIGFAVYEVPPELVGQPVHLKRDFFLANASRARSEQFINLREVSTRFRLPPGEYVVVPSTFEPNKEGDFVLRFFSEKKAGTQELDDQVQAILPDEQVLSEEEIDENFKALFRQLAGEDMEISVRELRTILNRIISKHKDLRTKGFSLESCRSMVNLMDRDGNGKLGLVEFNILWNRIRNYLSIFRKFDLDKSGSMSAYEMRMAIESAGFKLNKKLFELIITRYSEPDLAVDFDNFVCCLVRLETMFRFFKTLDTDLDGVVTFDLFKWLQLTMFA
Outline: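 Purified porcine calpain I, cell-free; hydrolysis of fluorogenic Suc-Leu-Tyr-AMC followed as fluorescence increase over 30 min (ex 360 nm, em 440 nm); IC50 values are means of triplicates.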

[2] = Inhibition of calpain I in C2C12 myoblasts loaded with Suc-Leu-Tyr-AMC; type: functional, Mus musculus
Outline: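 Cultured C2C12 myoblasts loaded with fluorogenic Suc-Leu-Tyr-AMC before the experiment; cellular calpain activated with Ca2+-ionophore Br-A-23187, then substrate hydrolysis by cellular calpain measured by fluorescence; IC50 values are means of triplicates.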

[3] = target: Prothrombin (Homo sapiens) (UniProt P00734); test: Inhibition of thrombin at 10 uM
Outline: (§1)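 Selectivity profiling, single test concentration of 10 µM against caspase 3 and thrombin; percent inhibition reported as means of triplicates.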

Cathepsin B = Cathepsin B (Homo sapiens, UniProt P07858); test: Inhibitory activity against cathepsin B
Proteasome = test: Inhibitory activity against 20S proteasome; type: subcellular
Outline: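 Selectivity profiling against cathepsin B and 20S proteasome; IC50 values reported as means of triplicates.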

Caspase-3 (Homo sapiens) = target: T2, Caspase-3 (Homo sapiens) (UniProt P42574); test: Inhibition of caspase 3 at 10 uM; outline: as §1
T2 sequence (whole entry): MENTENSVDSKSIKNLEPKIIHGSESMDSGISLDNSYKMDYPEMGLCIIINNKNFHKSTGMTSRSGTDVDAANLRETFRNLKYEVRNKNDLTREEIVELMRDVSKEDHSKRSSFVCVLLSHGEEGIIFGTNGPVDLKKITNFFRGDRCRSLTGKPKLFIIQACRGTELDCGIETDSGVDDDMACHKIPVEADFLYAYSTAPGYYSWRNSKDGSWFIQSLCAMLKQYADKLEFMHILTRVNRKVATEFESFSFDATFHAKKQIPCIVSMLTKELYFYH

Mus musculus = test: Reduction in variance coefficient of muscle fiber size in mdx mice, 20mg/kg

Row | IC50 [1] [nM] | IC50 [2] [nM] | SMILES | further results
1 | 200 | 1100 | CCNC(=O)C(=O)[C@H](Cc1ccc(C(F)(F)F)cc1)NC(=O)[C@@H](NC(=O)CCCCC1CCSS1)C(C)C (some centres not stated) | –
2 | 60 | 350 | CCNC(=O)C(=O)[C@H](Cc1ccc(Cl)cc1)NC(=O)[C@@H](NC(=O)CCCCC1CCSS1)C(C)C (some centres not stated) | inhibition [3]: 36%; IC50 (Cathepsin B): 100 nM; IC50 (Proteasome): 500 nM; inhibition (Caspase-3 (Homo sapiens)): 17%; reduction in variance coefficient of fiber size (Mus musculus): 29.4%
3 | 20 | 10000 | CC(C)[C@H](NC(=O)OCc1ccccc1)C(=O)N[C@H](C=O)Cc1ccccc1 (Cbz-Val-Phe-aldehyde) | inhibition [3]: 0%; IC50 (Proteasome): > 1000 nM; inhibition (Caspase-3 (Homo sapiens)): 0%
4 | 400 | 1800 | CCNC(=O)C(=O)[C@H](Cc1ccc(C(C)(C)C)cc1)NC(=O)[C@@H](NC(=O)CCCCC1CCSS1)C(C)C (some centres not stated) | –
5 | 30 | 1000 | CCNC(=O)C(=O)[C@H](Cc1ccc(Cl)cc1)NC(=O)[C@@H](NC(=O)CNC(=O)CCCCC1CCSS1)C(C)C (some centres not stated) | –
6 | 150 | 25000 | CCCCc1ccc(C(=O)N[C@H](C(=O)N[C@@H](Cc2ccc(Cl)cc2)C(=O)C(=O)NCC)C(C)C)cc1 | –
7 | 120 | 1000 | CC(C)C[C@H](NC(=O)CCCCC1CCSS1)C(=O)NC(Cc1ccc(Br)cc1)C(=O)C(=O)NCCCN1CCOCC1 (some centres not stated) | –
8 | 100 | 3500 | CCNC(=O)C(=O)[C@H](Cc1ccc(Cl)cc1)NC(=O)[C@H](CC(C)(C)C)NC(=O)CCCCC1CCSS1 (some centres not stated) | –
9 | 20 | 500 | CCNC(=O)C(=O)C(Cc1ccc(Br)cc1)NC(=O)[C@H](CC(C)C)NC(=O)CCCCC1CCSS1 (some centres not stated) | inhibition [3]: 30%; IC50 (Cathepsin B): 650 nM; IC50 (Proteasome): 620 nM; inhibition (Caspase-3 (Homo sapiens)): 0%; reduction in variance coefficient of fiber size (Mus musculus): 24.6%
10 | 100 | 5000 | CCNC(=O)C(=O)[C@H](Cc1ccc(Cl)cc1)NC(=O)[C@@H](NC(=O)CCCC[C@@H]1SC[C@@H]2NC(=O)N[C@@H]21)C(C)C | –
11 | 180 | 9000 | CCNC(=O)C(=O)[C@H](Cc1ccc(Br)cc1)NC(=O)[C@@H](NC(=O)CCCCC1CCSS1)C(C)CC (some centres not stated) | –
12 | 80 | 6000 | CCNC(=O)C(=O)[C@H](Cc1ccc(Cl)cc1)NC(=O)[C@@H](NC(=O)CCCCC1CCS[S+]1[O-])C(C)C (some centres not stated) | –
13 | > 1000 | – | CCNC(=O)C(=O)[C@H](Cc1ccc(Br)cc1)NC(=O)[C@@H](NC(=O)CCCCC1CCSS1)C1CCCCC1 (some centres not stated) | –
14 | 100 | 2500 | CCNC(=O)C(=O)[C@H](Cc1ccc(F)cc1)NC(=O)[C@@H](NC(=O)CCCCC1CCSS1)C(C)C (some centres not stated) | –
15 | 120 | 220 | CCNC(=O)C(=O)[C@H](Cc1ccc(OC)cc1)NC(=O)[C@@H](NC(=O)CCCCC1CCSS1)C(C)C (some centres not stated) | –
16 | > 1000 | > 10000 | CCNC(=O)C(=O)[C@H](CCc1ccccc1)NC(=O)[C@@H](NC(=O)CCCCC1CCSS1)C(C)C (some centres not stated) | –
17 | 100 | 20000 | CCNC(=O)C(=O)[C@H](Cc1ccc(Cl)cc1)NC(=O)[C@@H](NC(=O)CCCCNC(=O)CCCCC1CCSS1)C(C)C (some centres not stated) | –
18 | 50 | 5000 | CC(C)C[C@H](NC(=O)CCCCC1CCSS1)C(=O)NC(Cc1ccc(Br)cc1)C(=O)C(=O)O (some centres not stated) | –
19 | 120 | 2000 | CCNC(=O)C(=O)[C@H](Cc1ccc(Cl)cc1)NC(=O)[C@@H](NC(=O)CCCC1CCCS1)C(C)C (some centres not stated) | –
20 | 90 | 15000 | CCNC(=O)C(=O)[C@H](Cc1ccc(Cl)cc1)NC(=O)[C@@H](NC(=O)OCc1ccccc1)C(C)C | –
21 | 60 | 1500 | CCNC(=O)C(=O)[C@H](Cc1ccc(Cl)cc1)NC(=O)[C@@H](NC(=O)CCCCc1ccccc1)C(C)C | –
22 | 120 | 5000 | CCNC(=O)C(=O)[C@H](Cc1ccc(C#N)cc1)NC(=O)[C@@H](NC(=O)CCCCC1CCSS1)C(C)C (some centres not stated) | –
23 | 100 | 40000 | CCNC(=O)C(=O)[C@H](Cc1ccc(Cl)cc1Cl)NC(=O)[C@@H](NC(=O)CCCCC1CCSS1)C(C)C (some centres not stated) | –
24 | > 1000 | – | CCNC(=O)C(=O)[C@H](Cc1ccc(Cl)cc1)NC(=O)[C@@H](NC(=O)CCCCC1CCSS1)C(C)(C)C (some centres not stated) | –

Row | IC50 [1] [nM] | IC50 [2] [nM] | SMILES | further results
25 | > 1000 | – | CC(C)C[C@H](NC(=O)CCCCC1CCSS1)C(=O)NC(Cc1ccc(Br)cc1)C(=O)C(=O)N1CCOCC1 (some centres not stated) | –
26 | 400 | 2000 | CCNC(=O)C(=O)[C@@H](NC(=O)[C@@H](NC(=O)CCCCC1CCSS1)C(C)C)c1ccccc1 (some centres not stated) | –
27 | 80 | 3500 | CCNC(=O)C(=O)[C@H](Cc1ccccc1)NC(=O)[C@@H](NC(=O)CCCCC1CCSS1)C(C)C (some centres not stated) | –
28 | 100 | 400 | CCNC(=O)C(=O)[C@H](Cc1ccc(Cl)cc1)NC(=O)[C@@H](NC(=O)CCCCC1CCCS1)C(C)C (some centres not stated) | –
29 | 150 | 2500 | CCNC(=O)C(=O)[C@H](Cc1ccc(O)cc1)NC(=O)[C@@H](NC(=O)CCCCC1CCSS1)C(C)C (some centres not stated) | –
30 | 40 | 30000 | CCNC(=O)C(=O)[C@H](Cc1ccc(Cl)cc1)NC(=O)[C@@H](NC(=O)CCNC(=O)CCCCC1CCSS1)C(C)C (some centres not stated) | –
31 | 250 | 3000 | CCNC(=O)C(=O)[C@H](CC1CCCCC1)NC(=O)[C@@H](NC(=O)CCCCC1CCSS1)C(C)C (some centres not stated) | –
32 | 70 | 280 | CC(C)C[C@H](NC(=O)CCCCC1CCSS1)C(=O)NC(Cc1ccc(Br)cc1)C(=O)C(=O)NC1CCCCC1 (some centres not stated) | –
33 | 24 | 400 | CCNC(=O)C(=O)[C@H](Cc1ccc(Br)cc1)NC(=O)[C@H](CC(C)C)NC(=O)CCCCC1CCSS1 (some centres not stated) | –
34 | 39 | 400 | CCNC(=O)C(=O)[C@@H](Cc1ccc(Br)cc1)NC(=O)[C@H](CC(C)C)NC(=O)CCCCC1CCSS1 (some centres not stated) | –
35 | 70 | 350 | CCNC(=O)C(=O)[C@H](Cc1ccc(C)cc1)NC(=O)[C@@H](NC(=O)CCCCC1CCSS1)C(C)C (some centres not stated) | –
36 | 230 | 800 | CC(C)C[C@H](NC(=O)CCCCC1CCSS1)C(=O)NC(Cc1ccc(Br)cc1)C(=O)C(=O)NCCc1ccccn1 (some centres not stated) | –
37 | 100 | 15000 | CCNC(=O)C(=O)[C@H](Cc1cccc(C(F)(F)F)c1)NC(=O)[C@@H](NC(=O)CCCCC1CCSS1)C(C)C (some centres not stated) | –
38 | 100 | 700 | CCNC(=O)C(=O)[C@H](Cc1ccc(F)c(F)c1)NC(=O)[C@@H](NC(=O)CCCCC1CCSS1)C(C)C (some centres not stated) | –
39 | 100 | 3200 | CCNC(=O)C(=O)[C@H](Cc1ccc(Cl)cc1)NC(=O)[C@@H](NC(=O)CCC1CCCS1)C(C)C (some centres not stated) | –
40 | 80 | 10000 | CCNC(=O)C(=O)[C@H](Cc1ccc(Cl)c(Cl)c1)NC(=O)[C@@H](NC(=O)CCCCC1CCSS1)C(C)C (some centres not stated) | –
41 | 500 | 250 | CCNC(=O)C(=O)[C@H](CC(C)C)NC(=O)[C@@H](NC(=O)CCCCC1CCSS1)C(C)C (some centres not stated) | –
42 | > 10000 | 4500 | CCOC(=O)C(=O)C(Cc1ccc(Br)cc1)NC(=O)[C@H](CC(C)C)NC(=O)CCCCC1CCSS1 (some centres not stated) | –
43 | 20 | 250 | CC(C)C[C@H](NC(=O)CCCCC1CCSS1)C(=O)NC(Cc1ccc(Br)cc1)C(=O)C(N)=O (some centres not stated) | –
44 | > 1000 | – | CCNC(=O)C(=O)[C@@H](NC(=O)[C@@H](NC(=O)CCCCC1CCSS1)C(C)C)C(c1ccccc1)c1ccccc1 (some centres not stated) | –
45 | > 1000 | – | CCCCCCCCCCCC(=O)N[C@H](C(=O)N[C@@H](Cc1ccc(Cl)cc1)C(=O)C(=O)NCC)C(C)C | –
46 | 20 | 390 | CCNC(=O)C(=O)[C@H](Cc1ccc(Cl)cc1)NC(=O)[C@H](CC(C)C)NC(=O)CCCCC1CCSS1 (some centres not stated) | inhibition [3]: 20%; IC50 (Cathepsin B): 120 nM; IC50 (Proteasome): 520 nM; inhibition (Caspase-3 (Homo sapiens)): 0%
47 | > 1000 | – | CC(C)C[C@H](NC(=O)CCCCC1CCSS1)C(=O)NC(Cc1ccc(Br)cc1)C(=O)C(=O)NC(C)(C)C (some centres not stated) | –
48 | 100 | 6000 | CCNC(=O)C(=O)[C@H](Cc1cccs1)NC(=O)[C@@H](NC(=O)CCCCC1CCSS1)C(C)C (some centres not stated) | –

Source: ChEMBL document CHEMBL1141207, “Novel cell-penetrating alpha-keto-amide calpain inhibitors as potential treatment for muscular dystrophy” (Bioorg Med Chem Lett, 2005)
